ChEMBL document CHEMBL1141797, “Norsesquiterpenes from the brown alga Dictyopteris divaricata” (J Nat Prod, 2005)

What was measured:
Type in all cases: functional, cell-based
Bel-7402 = test: Cytotoxicity against human Bel7402 cells by MTT method
Procedure, shortened: (§1)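 MTT colorimetric read-out of cell viability, expressed as IC50 in µg/mL. Human tumour lines by origin: A549 lung adenocarcinoma, BGC-823 stomach cancer, MCF-7 breast cancer, Bel7402 hepatoma, HCT-8 colon cancer.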

MCF7 = test: Cytotoxicity against human MCF7 cells by MTT method; procedure, shortened: as §1
A549 = test: Cytotoxicity against human A549 cells by MTT method; procedure, shortened: as §1
BGC-823 = test: Cytotoxicity against human BGC823 cells by MTT method; procedure, shortened: as §1
HCT-8 = test: Cytotoxicity against human HCT8 cells by MTT method; procedure, shortened: as §1

Measured: IC50

CC(C)[C@@H]1CC[C@@H](C)[C@]2(O)CC(=O)C=C12
> 10 µg/mL: Bel-7402 | MCF7 | A549 | BGC-823 | HCT-8

CC(C)[C@@H]1CC[C@@H](C)[C@@]2(O)CC(=O)C=C12
> 10 µg/mL: Bel-7402 | MCF7 | A549 | BGC-823 | HCT-8

CC(C)[C@H]1CC[C@H](C)C2=CC(=O)C[C@@]21O
> 10 µg/mL: Bel-7402 | MCF7 | A549 | BGC-823 | HCT-8

CC(C)[C@@H]1CC[C@@H](C)[C@]2(O)CCC(=O)C=C12
> 10 µg/mL: Bel-7402 | MCF7 | A549 | BGC-823 | HCT-8
